One test concerns Cryptococcus neoformans. In words: Antimicrobial activity against Cryptococcus neoformans ATCC 3235 after 72 to 96 hrs by two fold serial dilution method. It counts as functional. In a few lines: (§1)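 Two-fold serial dilution in Sabouraud dextrose broth. Spores from 24 h to 7-day-old Sabouraud agar slant cultures were suspended in SDB. Compounds and reference drugs were tested at 200, 100, 50, 25, 12.5 and 6.25. Tubes were incubated in a BOD incubator, and MIC was recorded visually after 72–96 h.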

In another test the test system is Rhizopus. In words: Antimicrobial activity against Rhizopus sp. ATCC 2842 after 72 to 96 hrs by two fold serial dilution method. It counts as functional. Summed up:
as §1

The subject of another test is Aspergillus niger. In words: Antimicrobial activity against Aspergillus niger ATCC 635 after 72 to 96 hrs by two fold serial dilution method. The test is classed as functional. In a few lines:
as §1

The next test has as its system Aspergillus flavus. In words: Antimicrobial activity against Aspergillus flavus ATCC 525 after 72 to 96 hrs by two fold serial dilution method. The test is classed as functional. Summed up: as §1
Another test relates to Candida albicans. In words: Antimicrobial activity against Candida albicans ATCC 3430 by two fold serial dilution method. The test is classed as functional. Summed up: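 Sabouraud dextrose broth two-fold serial dilution. Cells or spores from 24 h to 7-day-old Sabouraud agar slant cultures were suspended in SDB. Test and reference agents were tested at 200, 100, 50, 25, 12.5 and 6.25. Tubes were incubated in a BOD incubator, with MIC read by visual observation.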

A further test deals with Staphylococcus aureus. In words: Antimicrobial activity against Staphylococcus aureus ATCC 25930 after 24 hrs by two fold serial dilution method. The test is classed as functional. Summed up: (§2)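 Nutrient broth two-fold serial dilution. Inoculum was seeded NB prepared from 24 h nutrient-agar cultures grown at 37 ± 1 °C and adjusted with sterile saline to 1×10⁴–10⁵ CFU. Compounds and reference drugs were tested at 200, 100, 50, 25, 12.5 and 6.25. Tubes were incubated in a BOD incubator, and MIC was read visually after 24 h.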

The next test relates to Bacillus subtilis. In words: Antimicrobial activity against Bacillus subtilis ATCC 530 after 24 hrs by two fold serial dilution method. It counts as functional. In a few lines: as §2
For another test, the system named is Escherichia coli. In words: Antimicrobial activity against Escherichia coli ATCC 26032 after 24 hrs by two fold serial dilution method. It counts as functional. Particulars: ATCC 26032, 24 h. In a few lines:
as §2

A further test relates to Klebsiella pneumoniae. In words: Antimicrobial activity against Klebsiella pneumoniae ATCC 16425 after 24 hrs by two fold serial dilution method. It counts as functional. Summed up: as §2
In a further test the test system is Salmonella typhi. In words: Antimicrobial activity against Salmonella typhi ATCC 25021 after 24 hrs by two fold serial dilution method. The test is classed as functional, Salmonella enterica subsp. enterica serovar Typhi. Particulars: Salmonella enterica, ATCC 25021, 24 h. Summed up: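 Two-fold serial dilution in nutrient broth. Seeded broth was made from 24 h bacterial cultures on nutrient agar grown at 37 ± 1 °C, and the suspension was adjusted with sterile saline to 1×10⁴–10⁵ CFU. Compounds and reference drugs were tested at 200, 100, 50, 25, 12.5 and 6.25. Tubes were incubated in a BOD incubator, and the MIC was read visually after 24 h.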

Values after ≈ are worked out from the molar mass of the structure shown. Active and inactive are the calls of the source.

On to `C[C@@H]1[C@H](O)[C@@H](C)/C=C/C=C/C=C/C=C/C=C/C=C/C=C/[C@H](O[C@@H]2O[C@H](C)[C@@H](O)[C@H](N)[C@@H]2O)C[C@@H]2O[C@](O)(C[C@@H](O)C[C@@H](O)[C@H](O)CC[C@@H](O)C[C@@H](O)CC(=O)O[C@H]1C)C[C@H](O)[C@H]2C(=O)O` [AMPHOTERICIN B], for which the MIC (usually the smallest concentration in the dilution series that meets the test's criterion for growth inhibition) turned out to be 25 mg/L (≈ 27.1 µM) against Cryptococcus neoformans; 25 mg/L (≈ 27.1 µM) in the test on Rhizopus; 50 mg/L (≈ 54.1 µM) in the test with Aspergillus niger; 50 mg/L (≈ 54.1 µM) in the test on Aspergillus flavus; 25 mg/L (≈ 27.1 µM) in the test on Candida albicans.
Take `CC1C(=O)C(C)C(c2cccc(F)c2)N(C(=O)Cn2nnc3ccccc32)C1c1cccc(F)c1` (centres undefined): the MIC with Staphylococcus aureus (ATCC 25930, 24 h) turned out to be 50 mg/L (≈ 105 µM); in the test with Bacillus subtilis (ATCC 530, 24 h), 25 mg/L (≈ 52.7 µM); against Escherichia coli, 50 mg/L (≈ 105 µM); against Klebsiella pneumoniae (ATCC 16425, 24 h), 25 mg/L (≈ 52.7 µM); in the test with Cryptococcus neoformans it was 100 mg/L (≈ 211 µM); in the test with Rhizopus, 100 mg/L (≈ 211 µM). Further, the MIC against Aspergillus niger and against Aspergillus flavus was 200 mg/L (≈ 421 µM) each time. In the test with Candida albicans, the MIC result was “inactive”.
Consider `CC1C(=O)C(C)C(c2ccccc2)N(C(=O)Cn2ccnc2)C1c1ccccc1` (centres undefined), for which the MIC result in the test with Staphylococcus aureus and in the test on Candida albicans was “inactive” in each case. The MIC with Bacillus subtilis (ATCC 530, 24 h) turned out to be 100 mg/L (≈ 258 µM); in the test on Salmonella typhi it was 100 mg/L (≈ 258 µM); with Escherichia coli, 6.25 mg/L (≈ 16.1 µM); in the test on Klebsiella pneumoniae (ATCC 16425, 24 h), 100 mg/L (≈ 258 µM); in the test on Cryptococcus neoformans, 100 mg/L (≈ 258 µM); against Rhizopus it was 200 mg/L (≈ 516 µM). Besides, the MIC in the test with Aspergillus niger and in the test with Aspergillus flavus was 100 mg/L (≈ 258 µM) in each case.
Regarding `CC1C(=O)CC(c2ccccc2)N(C(=O)Cn2ccnc2)C1c1ccccc1` (centres undefined), the MIC against Staphylococcus aureus (ATCC 25930, 24 h) amounted to 100 mg/L (≈ 268 µM); against Bacillus subtilis (ATCC 530, 24 h), 25 mg/L (≈ 66.9 µM); against Salmonella typhi, 200 mg/L (≈ 536 µM); against Escherichia coli it was 100 mg/L (≈ 268 µM); in the test on Klebsiella pneumoniae (ATCC 16425, 24 h), 50 mg/L (≈ 134 µM); in the test with Cryptococcus neoformans it was 100 mg/L (≈ 268 µM). Further, the MIC is 100 mg/L (≈ 268 µM) with Rhizopus, 200 mg/L (≈ 536 µM) against Aspergillus niger, 100 mg/L (≈ 268 µM) against Aspergillus flavus and 100 mg/L (≈ 268 µM) in the test on Candida albicans.
In the case of `CN[C@@H]1[C@H](O[C@H]2[C@H](O[C@H]3[C@H](O)[C@@H](O)[C@H](N=C(N)N)[C@@H](O)[C@@H]3N=C(N)N)O[C@@H](C)[C@]2(O)C=O)O[C@@H](CO)[C@H](O)[C@H]1O` [STREPTOMYCIN], the MIC is 50 mg/L (≈ 86 µM) in the test on Staphylococcus aureus (ATCC 25930, 24 h); 12.5 mg/L (≈ 21.5 µM) with Bacillus subtilis (ATCC 530, 24 h); 50 mg/L (≈ 86 µM) against Salmonella typhi; 12.5 mg/L (≈ 21.5 µM) against Escherichia coli; 25 mg/L (≈ 43 µM) with Klebsiella pneumoniae (ATCC 16425, 24 h).
For `COc1ccc(C2C(C)C(=O)C(C)C(c3ccc(OC)cc3)N2C(=O)Cn2ccnc2)cc1` (centres undefined), the MIC was 100 mg/L (≈ 223 µM) in the test with Staphylococcus aureus (ATCC 25930, 24 h); 50 mg/L (≈ 112 µM) in the test with Bacillus subtilis (ATCC 530, 24 h); 100 mg/L (≈ 223 µM) in the test with Salmonella typhi; 25 mg/L (≈ 55.9 µM) with Escherichia coli; 200 mg/L (≈ 447 µM) against Klebsiella pneumoniae (ATCC 16425, 24 h); 50 mg/L (≈ 112 µM) against Cryptococcus neoformans. For the same compound, the figures for the MIC against Rhizopus, in the test with Aspergillus flavus and in the test on Candida albicans were 100 mg/L (≈ 223 µM), 100 mg/L (≈ 223 µM) and 6.25 mg/L (≈ 14 µM), respectively. For the same compound, the MIC result in the test with Aspergillus niger is “inactive”.
For the compound `CC1C(=O)C(C)C(c2cccc(F)c2)N(C(=O)Cn2ccnc2)C1c1cccc(F)c1` (centres undefined), the MIC was determined as 50 mg/L (≈ 118 µM) in the test on Staphylococcus aureus (ATCC 25930, 24 h); 50 mg/L (≈ 118 µM) with Salmonella typhi; 200 mg/L (≈ 472 µM) with Escherichia coli; 200 mg/L (≈ 472 µM) against Klebsiella pneumoniae (ATCC 16425, 24 h); 6.25 mg/L (≈ 14.8 µM) with Cryptococcus neoformans; 25 mg/L (≈ 59 µM) against Rhizopus. The MIC in the test on Aspergillus niger was 100 mg/L (≈ 236 µM); with Candida albicans it was 50 mg/L (≈ 118 µM). Further, the MIC result with Bacillus subtilis and in the test with Aspergillus flavus was “inactive” throughout.
Consider `CCC1C(=O)CC(c2ccccc2)N(C(=O)Cn2ccnc2)C1c1ccccc1` (centres undefined), for which the MIC came to 200 mg/L (≈ 516 µM) with Staphylococcus aureus (ATCC 25930, 24 h); 200 mg/L (≈ 516 µM) in the test with Salmonella typhi; 50 mg/L (≈ 129 µM) in the test on Escherichia coli; 100 mg/L (≈ 258 µM) in the test with Klebsiella pneumoniae (ATCC 16425, 24 h); 50 mg/L (≈ 129 µM) against Cryptococcus neoformans; 100 mg/L (≈ 258 µM) in the test with Rhizopus. The MIC in the test on Aspergillus flavus and against Candida albicans was 200 mg/L (≈ 516 µM) throughout. For the same compound, the MIC result in the test on Bacillus subtilis and in the test with Aspergillus niger was “inactive” each time.
Consider `CC(C)C1C(=O)CC(c2ccccc2)N(C(=O)Cn2ccnc2)C1c1ccccc1` (centres undefined), for which the MIC was 100 mg/L (≈ 249 µM) in the test with Staphylococcus aureus (ATCC 25930, 24 h); 12.5 mg/L (≈ 31.1 µM) against Bacillus subtilis (ATCC 530, 24 h); 25 mg/L (≈ 62.3 µM) in the test on Salmonella typhi; 100 mg/L (≈ 249 µM) in the test with Escherichia coli; 25 mg/L (≈ 62.3 µM) against Cryptococcus neoformans; 50 mg/L (≈ 125 µM) with Rhizopus. For the same compound, the MIC came out at 12.5 mg/L (≈ 31.1 µM) against Aspergillus niger, 100 mg/L (≈ 249 µM) against Aspergillus flavus and 100 mg/L (≈ 249 µM) with Candida albicans. For the same compound, in the test on Klebsiella pneumoniae, the MIC result was “inactive”.

For the origin of these results see ChEMBL document CHEMBL1773012, “Synthesis, spectral, crystal structure and in vitro antimicrobial evaluation of imidazole/benzotriazole substituted piperidin-4-one derivatives” (2011).
